How the values were obtained:
[1] = In vivo pharmacokinetics and biodistribution; set-up: species or system tumor-bearing nude mice; settings: for T2/1: blood circulation, i.v. single dose equal to 10-HCPT 5 mg/kg, tumor-bearing mice; for AUC(0-inf) / MRT inf: female, BALB/c (nude), mouse, iv, 5 mg/kg; for AUC0–inf / MRT0–inf: i.v. 5.0 mg/kg 10-HCPT injection or 35.1 mg/kg compound F solution, mice, n=6
How it was run: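 Tumor-bearing nude mice (n=6 per group) got one i.v. dose of free parent drug 5 mg/kg or parent-equivalent conjugate. Orbital blood was taken from 10 min to 48 h, and heart, liver, spleen, lung, kidney, brain and tumor were collected. Plasma or saline tissue homogenate was hydrolysed with 0.1 N NaOH (37°C, 20 min), then neutralised with HCl. Camptothecin internal standard was added before acetonitrile extraction. Parent drug was quantified by UPLC/MS and PK parameters derived with software.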

[2] = system: tumor-bearing nude mouse models; assay: In vivo antitumor efficacy; set-up: species or system mice; settings: for tumor growth inhibition effect (TIR): tail vein injection, equivalent to 5.0 mg/kg 10-HCPT once a day for 14 days, n=8
How it was run: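 Dosing began in tumor-bearing nude mice once tumors reached ~50–100 mm3; groups (n=8) were balanced for weight and tumor size. Mice received saline, commercial parent-drug injection 5.0 mg/kg, or conjugate 35.1 mg/kg (parent-equivalent 5.0 mg/kg) by tail vein once daily for 14 days. Tumor volume (a×b²/2) was measured every 2 days; toxicity was judged from behaviour and weight loss.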

[3] = system: HepG2, MCF-7, and SW480 cells; assay: In vitro cytotoxicity; type: cell-based; settings: MTT assay, three cell lines, 48 h
How it was run: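 Cells grown in RPMI 1640 or L-15 with 10% FBS were seeded at 5,000 cells/well and left to attach overnight. Graded concentrations of test compound were applied in quintuplicate for 48 h at 37°C and 5% CO2. MTT was added for 4 h and absorbance read at 490 nm. IC50 was taken as the concentration giving 50% growth inhibition; the assay was run three times.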

[4] = Characterization of compound F self-assembly micelles; type: physicochemical; settings: in water
[5] = Drug release from conjugates in plasma; type: in vitro ADME, human; settings: for amount of compound B released from the conjugate: plasma
How it was run: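 Conjugate stock (5.0 mg/mL) was added to human serum to 0.5 mg/mL final, with camptothecin internal standard at 1.0 µg/mL final, at 37°C. Samples were taken from 0.5 to 48 h, protein-precipitated with acetonitrile, centrifuged, dried under N2 at 40°C and reconstituted in acetonitrile. Analysis was by UPLC/MS against serum standards of 0.5–1,000 ng/mL using the internal standard method.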

[6] = Water solubility of the prodrug; type: physicochemical; settings: prodrug relative to 10-HCPT
[7] = Drug release from conjugates in phosphate-buffered saline; type: physicochemical
How it was run: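 Conjugate at 0.5 mg/mL final in 0.01 mol/L PBS at pH 3.0, 4.0, 5.0, 6.0 and 7.4, held at 37°C for 48 h. Supernatants were analysed by UPLC/MS in MRM mode using the 477.0/433.1 transition for the released ester.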

[8] = once a day for 14 days, tail vein

## CC[C@@]1(O)C(=O)OCc2c1cc1n(c2=O)Cc2cc3cc(O)ccc3nc2-1 [10-HCPT, 10-Hydroxycamptothecin, reference compound]
[1]
  T2/1: 1.859 ± 1.385 h
[1]; heart
  AUC(0-inf): 11600 ng·h/mL
  MRT inf: 6.18 ± 1.5 h
[1]; kidney
  AUC(0-inf): 2090 ng·h/mL
  MRT inf: 5.96 ± 1.09 h
[1]; liver
  AUC(0-inf): 28700 ng·h/mL
  MRT inf: 5.69 ± 0.845 h
[1]; lung
  AUC(0-inf): 130000 ng·h/mL
  MRT inf: 4.79 ± 0.648 h
[1]; plasma
  AUC(0-inf): 8410 ng·h/mL
  MRT inf: 6.15 ± 0.964 h
[1]; spleen
  AUC(0-inf): 5040 ng·h/mL
  MRT inf: 5.68 ± 0.771 h
[1]; tumor
  AUC(0-inf): 21000 ng·h/mL
  MRT inf: 9.25 ± 1.03 h
[2]; [8]
  body weight change (in words): significant body weight loss
[2]
  tumor growth inhibition effect (TIR): 63.85%±5.233

## 5-carbonyl caproic acid
[3]
  cytotoxicity (in words): almost no cytotoxicity

## 10-HCPT-thiosemicarbazide-PEG2000-MeO conjugate [compound F]
[4]
  concentration at which conjugates self-assemble into micelles: 7500 µg/mL
[1]; Heart
  AUC0–inf: 3,795.7±1,539.3 µg/L h
  MRT0–inf: 4.379 ± 1.171 h
[1]; Kidney
  AUC0–inf: 1,260.4±585.8 µg/L h
  MRT0–inf: 2.948 ± 0.548 h
[1]; Liver
  AUC0–inf: 52,688.4±3,111.2 µg/L h
  MRT0–inf: 10.07 ± 0.957 h
[1]; Lung
  AUC0–inf: 293,117.9±31,343.1 µg/L h
  MRT0–inf: 6.96 ± 0.178 h
[1]; Plasma
  AUC0–inf: 173,410.1±13,824.5 µg/L h
  MRT0–inf: 28.975 ± 1.238 h
[1]; Spleen
  AUC0–inf: 8,993.1±1,534.3 µg/L h
  MRT0–inf: 7.756 ± 1.518 h
[1]; Tumor
  AUC0–inf: 162,823.9±19,289.2 µg/L h
  MRT0–inf: 39.873 ± 4.549 h
[1]
  T2/1: 10.516 ± 1.158 h
[1]; tumor
  AUC0–inf in tumor relative to 10-HCPT solution: 7.76 fold
  MRT0–inf in tumors compared with 10-HCPT solution: 4.31 fold
[3]
  cytotoxicity (in words): strongest cytotoxicity
[2]; [8]
  body weight change (in words): did not cause significant loss of body weight
[2]; once a day for 14 days, tail vein, P<0.05
  tumor volume (in words): significantly smaller than that of the group treated with either saline or 10-HCPT solution
[2]
  tumor growth inhibition effect (TIR): 82.66%±7.175
[5]; 37°C, after 1 h
  amount of compound B released from the conjugate: 5%
[5]; 37°C, after 4 h
  amount of compound B released from the conjugate: 15%
[5]; after 48 h
  amount of compound B released from the conjugate: < 30%
[5]; rat plasma
  stability (in words): good stability
[6]
  water solubility increase: over 3,000 times
[7]; PBS pH 5.0, 37°C, after 4 h
  amount of compound B released from the conjugate: ~100%
[7]; PBS pH 7.4, 37°C, after 1 h
  amount of compound B released from the conjugate: 2%
[7]; PBS pH 7.4, 37°C, after 4 h
  amount of compound B released from the conjugate: 8%
[7]; pH 7.4 PBS, after 48 h
  amount of compound B released from the conjugate: < 30%
[7]; phosphate-buffered saline (pH 7.4)
  stability (in words): good stability

Reference: publication PMC5367588 (International Journal of Nanomedicine, 2017)
